Active and inactive are the calls of the source. The calls are words filed in the database; no cut-off is given here. Bounds are passed on as bounds.

This note sets out measurements from ChEMBL document CHEMBL2380281, “Synthesis of proline analogues as potent and selective cathepsin S inhibitors” (Bioorg Med Chem Lett, 2013).

The target in data set [1] is T1, Cathepsin S (Homo sapiens, UniProt P25774). The data set is described as follows: Inhibition of human cathepsin-S.
Target sequence in this assay (P25774 whole entry): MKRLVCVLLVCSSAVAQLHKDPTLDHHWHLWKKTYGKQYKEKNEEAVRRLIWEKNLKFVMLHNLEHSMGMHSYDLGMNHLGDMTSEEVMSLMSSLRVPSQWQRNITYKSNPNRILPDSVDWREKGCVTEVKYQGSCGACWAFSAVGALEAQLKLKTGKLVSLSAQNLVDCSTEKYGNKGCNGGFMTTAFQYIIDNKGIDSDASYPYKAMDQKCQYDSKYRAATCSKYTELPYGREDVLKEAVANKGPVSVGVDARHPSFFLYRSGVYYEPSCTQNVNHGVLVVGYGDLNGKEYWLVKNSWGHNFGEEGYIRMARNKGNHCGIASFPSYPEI
The target of the next data set is Cathepsin B (Homo sapiens, UniProt P07858). The data set can be described thus: Inhibition of human cathepsin-B. A digest of the protocol:
(§1)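 Human cathepsin B and K activity measured with a SensoLyte 520 cathepsin activity assay kit; LHVS as pan-cathepsin positive control.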

For another data set, the target named is T2, Cathepsin K (Homo sapiens, UniProt P43235).
T2 sequence (P43235 whole entry): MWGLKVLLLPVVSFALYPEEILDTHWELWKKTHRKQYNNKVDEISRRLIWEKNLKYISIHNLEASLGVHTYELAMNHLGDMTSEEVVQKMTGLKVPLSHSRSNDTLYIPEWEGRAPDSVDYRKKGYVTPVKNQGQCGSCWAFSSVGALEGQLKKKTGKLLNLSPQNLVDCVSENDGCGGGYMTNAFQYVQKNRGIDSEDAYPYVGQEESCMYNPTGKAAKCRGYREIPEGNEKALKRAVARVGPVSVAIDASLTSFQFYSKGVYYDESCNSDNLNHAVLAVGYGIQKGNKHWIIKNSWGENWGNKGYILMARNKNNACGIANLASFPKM
The data set can be described thus: Inhibition of human cathepsin-K. An outline of the steps: as §1

A short description of data set [2]: Oral bioavailability in Sprague-Dawley rat at 10 mg/kg. The following applies: in vivo. The data set is classed as ADME, organism-based. A digest of the protocol: (§2)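 Male Sprague–Dawley rats, 7 weeks of age, received one oral dose of 10 mg/kg or one intravenous dose of 5 mg/kg (n = 3 each); pharmacokinetic parameters determined.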
Data set [3] has as its target T1, Cathepsin S. The data set can be described thus: Inhibition of cathepsin-S in human Jiyoye cells assessed as conversion of invariant chain Lip10 to CLIP. The data set is classed as cell-based. A digest of the protocol: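 Jiyoye cells were stimulated with IFN-γ and treated with the inhibitor at 1, 10, 100 and 1000 nM, alongside untreated controls. The read-out was Lip10 accumulation.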
Target sequence in this assay (P25774 115-331 limits assumed): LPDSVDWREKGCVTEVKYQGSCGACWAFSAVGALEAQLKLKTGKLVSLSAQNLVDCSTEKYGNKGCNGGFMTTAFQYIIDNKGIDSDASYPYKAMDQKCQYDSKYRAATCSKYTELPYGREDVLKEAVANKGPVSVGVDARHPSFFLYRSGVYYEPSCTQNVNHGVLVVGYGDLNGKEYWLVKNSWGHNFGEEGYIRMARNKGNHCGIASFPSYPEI

The target in another data set is Cytochrome P450 3A4 (Homo sapiens, UniProt P08684). The data set is described as follows: Inhibition of CYP3A4 (unknown origin) by fluorescence detection method. The data set is classed as ADME.
Data set [4] can be described thus: AUC (0 to 24 hrs) in beagle dog at 1 mg/kg, iv and 10 mg/kg, po. The class given is ADME, organism-based, Canis lupus familiaris. Conditions: plasma. An outline of the steps: (§3)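 Male beagle dogs aged 14 months dosed once, 10 mg/kg orally or 1 mg/kg intravenously, n = 3 per route; pharmacokinetic parameters calculated.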
Data set [5] in a line: Cmax in ICR mouse at 5 mg/kg, iv and 10 mg/kg, po. The class given is ADME, organism-based. Conditions: in vivo. An outline of the steps: (§4)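 Single dose given orally (10 mg/kg) or intravenously (5 mg/kg) to male ICR mice, 7 weeks old, n = 3 per route; pharmacokinetic parameters derived from these dosings.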
The target in a further data set is Cytochrome P450 2D6 (Homo sapiens, UniProt P10635). The data set is described as follows: Inhibition of CYP2D6 (unknown origin) by fluorescence detection method. The class given is ADME.
A further data set deals with Cytochrome P450 2C9 (Homo sapiens, UniProt P11712). The data set is described as follows: Inhibition of CYP2C9 (unknown origin) by fluorescence detection method. The data set is classed as ADME.
Data set [6] can be described thus: Half life in beagle dog at 1 mg/kg, iv and 10 mg/kg, po. The data set is classed as ADME, organism-based, Canis lupus familiaris. Conditions: in vivo. A digest of the protocol:
as §3

Data set [7] is described as follows: Oral bioavailability in ICR mouse at 10 mg/kg. The class given is ADME, organism-based. Conditions: in vivo. An outline of the steps:
as §4

The next data set concerns the target Cytochrome P450 2C19 (Homo sapiens, UniProt P33261). The data set can be described thus: Inhibition of CYP2C19 (unknown origin) by fluorescence detection method. The class given is ADME.
A short description of data set [8]: AUC (0 to 24 hrs) in ICR mouse at 5 mg/kg, iv and 10 mg/kg, po. Conditions: plasma. The data set is classed as ADME, organism-based. An outline of the steps: as §4
Data set [9] in a line: Oral bioavailability in beagle dog at 10 mg/kg. The data set is classed as ADME, organism-based, Canis lupus familiaris. The following applies: in vivo. An outline of the steps:
as §3

Data set [10] is described as follows: AUC (0 to 24 hrs) in Sprague-Dawley rat at 5 mg/kg, iv and 10 mg/kg, po. The following applies: plasma. The class given is ADME, organism-based. A digest of the protocol:
as §2

The target in another data set is T3, Cytochrome P450 1A2 (Homo sapiens, UniProt P05177).
T3 sequence (P05177 whole entry): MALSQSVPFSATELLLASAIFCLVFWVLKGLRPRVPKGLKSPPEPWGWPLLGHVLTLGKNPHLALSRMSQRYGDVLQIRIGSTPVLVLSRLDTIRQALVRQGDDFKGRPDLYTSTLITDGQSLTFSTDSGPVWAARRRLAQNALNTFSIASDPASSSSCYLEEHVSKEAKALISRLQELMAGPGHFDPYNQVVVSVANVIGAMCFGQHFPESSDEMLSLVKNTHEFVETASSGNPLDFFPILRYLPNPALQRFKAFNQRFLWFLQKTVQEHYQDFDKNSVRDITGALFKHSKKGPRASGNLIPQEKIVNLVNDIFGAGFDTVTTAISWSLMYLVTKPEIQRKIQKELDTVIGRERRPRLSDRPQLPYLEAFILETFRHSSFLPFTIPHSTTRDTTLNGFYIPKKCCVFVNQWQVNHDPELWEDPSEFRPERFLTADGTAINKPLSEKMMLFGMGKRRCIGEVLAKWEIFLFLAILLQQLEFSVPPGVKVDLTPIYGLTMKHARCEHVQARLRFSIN
The data set is described as follows: Inhibition of CYP1A2 (unknown origin) by fluorescence detection method. The data set is classed as ADME.

A short description of data set [11]: Cmax in Sprague-Dawley rat at 5 mg/kg, iv and 10 mg/kg, po. The data set is classed as ADME, organism-based. The following applies: in vivo. A digest of the protocol: as §2
Another data set relates to Mus musculus. The data set is described as follows: Antiarthritic activity in DBA1/J mouse assessed as decrease in collagen-induced arthritis score and degree of paw swelling at 30 mg/kg, po qd for 14 days. The data set is classed as functional, organism-based. Also on record: dose 30 mg/kg. A digest of the protocol: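 Male DBA1/J mice (8 weeks, n = 7/group) immunized intradermally at tail base with bovine type II collagen in complete Freund's adjuvant, boosted 3 weeks later with collagen in incomplete Freund's adjuvant. Oral dosing once daily at 30 mg/kg in 10% hydroxypropyl-β-cyclodextrin/water, or vehicle, for 14 days. Arthritis score and paw swelling graded per paw every 2–3 days for 2 weeks from day 10 post-boost.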

A short description of data set [12]: Metabolic stability in human liver microsomes assessed as compound remaining at 5 uM after 60 mins. The data set is classed as ADME, Microsome. Conditions: read-out: Stability. An outline of the steps:
(§5)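 Compound at 5 µM incubated 60 min with mouse, rat, dog or human liver microsomes, in duplicate; result given as percentage of parent remaining.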
A general note: Liver microsomes are a subcellular fraction often used to study metabolism.

Data set [13] is described as follows: Metabolic stability in mouse liver microsomes assessed as compound remaining at 5 uM after 60 mins. The class given is ADME, Microsome. Conditions: read-out: Stability. An outline of the steps:
as §5

Data set [14] can be described thus: Half life in Sprague-Dawley rat at 5 mg/kg, iv and 10 mg/kg, po. Conditions: in vivo. The class given is ADME, organism-based. An outline of the steps:
as §2

The nature of data set [15]: Half life in ICR mouse at 5 mg/kg, iv and 10 mg/kg, po. The data set is classed as ADME, organism-based. The following applies: in vivo. A digest of the protocol: as §4
Data set [16] in a line: Metabolic stability in rat liver microsomes assessed as compound remaining at 5 uM after 60 mins. The data set is classed as ADME, Microsome. Conditions: read-out: Stability. An outline of the steps: as §5
A short description of data set [17]: Cmax in beagle dog at 1 mg/kg, iv and 10 mg/kg, po. The following applies: in vivo. The data set is classed as ADME, organism-based, Canis lupus familiaris. An outline of the steps: as §3
Data set [18] in a line: Metabolic stability in dog liver microsomes assessed as compound remaining at 5 uM after 60 mins. The class given is ADME, Canis lupus familiaris, Microsome. The following applies: read-out: Stability. An outline of the steps:
as §5

Sequence of Cytochrome P450 3A4 (P08684 whole entry): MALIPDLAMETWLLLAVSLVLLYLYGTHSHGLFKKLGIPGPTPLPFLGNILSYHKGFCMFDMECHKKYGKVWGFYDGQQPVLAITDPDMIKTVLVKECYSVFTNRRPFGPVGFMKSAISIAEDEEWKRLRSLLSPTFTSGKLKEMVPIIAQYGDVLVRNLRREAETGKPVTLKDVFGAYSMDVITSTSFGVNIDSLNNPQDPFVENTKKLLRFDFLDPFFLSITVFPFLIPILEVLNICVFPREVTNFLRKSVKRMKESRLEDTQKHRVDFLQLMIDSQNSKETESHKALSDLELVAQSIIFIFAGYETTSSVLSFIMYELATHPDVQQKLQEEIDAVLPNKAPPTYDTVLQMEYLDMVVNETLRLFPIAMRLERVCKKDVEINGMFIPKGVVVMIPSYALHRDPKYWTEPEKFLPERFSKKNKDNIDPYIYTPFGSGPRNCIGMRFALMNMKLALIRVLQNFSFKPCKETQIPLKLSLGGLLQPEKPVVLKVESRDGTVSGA
Sequence of Cytochrome P450 2C19 (P33261 whole entry): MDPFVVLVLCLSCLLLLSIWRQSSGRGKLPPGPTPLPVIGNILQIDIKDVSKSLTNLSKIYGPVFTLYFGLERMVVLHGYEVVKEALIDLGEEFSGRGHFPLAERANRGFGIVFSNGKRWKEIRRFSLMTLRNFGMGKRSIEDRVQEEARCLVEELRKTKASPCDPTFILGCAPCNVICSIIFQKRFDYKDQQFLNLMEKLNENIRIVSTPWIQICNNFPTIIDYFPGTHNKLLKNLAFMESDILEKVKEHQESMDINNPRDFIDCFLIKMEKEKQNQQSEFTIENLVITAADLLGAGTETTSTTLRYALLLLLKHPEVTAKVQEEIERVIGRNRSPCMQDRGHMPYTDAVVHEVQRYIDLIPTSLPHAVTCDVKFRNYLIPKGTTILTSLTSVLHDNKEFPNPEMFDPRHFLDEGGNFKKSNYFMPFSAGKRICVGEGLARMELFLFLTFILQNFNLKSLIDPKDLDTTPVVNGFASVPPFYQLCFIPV
Sequence of Cytochrome P450 2D6 (P10635 whole entry): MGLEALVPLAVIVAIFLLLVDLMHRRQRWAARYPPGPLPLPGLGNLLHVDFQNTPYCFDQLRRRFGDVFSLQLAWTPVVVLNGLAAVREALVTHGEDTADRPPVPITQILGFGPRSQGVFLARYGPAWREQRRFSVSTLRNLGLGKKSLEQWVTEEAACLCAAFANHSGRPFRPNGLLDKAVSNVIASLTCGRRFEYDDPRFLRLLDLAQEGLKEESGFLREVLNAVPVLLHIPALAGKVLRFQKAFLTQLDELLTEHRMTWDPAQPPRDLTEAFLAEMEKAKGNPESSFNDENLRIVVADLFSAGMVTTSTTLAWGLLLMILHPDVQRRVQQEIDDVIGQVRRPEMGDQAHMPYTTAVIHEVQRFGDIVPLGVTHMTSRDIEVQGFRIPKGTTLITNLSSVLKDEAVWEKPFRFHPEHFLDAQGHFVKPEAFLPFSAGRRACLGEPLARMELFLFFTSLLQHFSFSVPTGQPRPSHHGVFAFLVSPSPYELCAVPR
Sequence of Cytochrome P450 2C9 (P11712 whole entry): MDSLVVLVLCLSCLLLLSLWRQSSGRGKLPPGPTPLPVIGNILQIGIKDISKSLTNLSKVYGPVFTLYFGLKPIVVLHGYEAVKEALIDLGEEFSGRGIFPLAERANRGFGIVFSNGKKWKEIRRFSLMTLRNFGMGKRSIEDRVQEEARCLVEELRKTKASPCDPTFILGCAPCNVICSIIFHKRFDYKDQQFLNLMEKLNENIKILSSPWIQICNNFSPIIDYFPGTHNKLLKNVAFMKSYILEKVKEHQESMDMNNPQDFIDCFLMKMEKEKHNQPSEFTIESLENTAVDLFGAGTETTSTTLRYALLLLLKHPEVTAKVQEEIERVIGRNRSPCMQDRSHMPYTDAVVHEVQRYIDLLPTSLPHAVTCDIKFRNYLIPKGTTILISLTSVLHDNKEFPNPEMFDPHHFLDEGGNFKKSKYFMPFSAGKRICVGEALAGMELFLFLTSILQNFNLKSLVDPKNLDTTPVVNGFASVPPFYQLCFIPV

The term IC50 denotes the concentration at which inhibition is half-maximal. High values mean weaker potency, low ones greater potency. Compound `CCC(NC(=O)[C@@H]1C[C@@H](Oc2ccccc2)CN1C(C)=O)C(=O)c1nc2ccccc2o1` (stereo partly drawn) had an IC50 on Cathepsin S [1] of more than 1000 nM.

Consider `CCC(NC(=O)[C@@H]1C[C@@H](S(=O)(=O)c2ccccc2)CN1C(=O)N1CCCC1)C(=O)c1nc2ccccc2o1` (stereo partly drawn), for which, on Cathepsin S [1], the IC50 was found to be 3.7 nM.

For the compound `CCC(NC(=O)[C@@H]1C[C@@H](S(=O)(=O)c2ccccc2)CN1C(=O)C1CCCCC1)C(=O)c1nc2ccccc2o1` (stereo partly drawn), the IC50 against Cathepsin B was more than 10000 nM; at Cathepsin S [1] it was 3.3 nM; against Cathepsin K it was more than 10000 nM.

Compound `CC[C@@H](NC(=O)[C@@H]1C[C@@H](S(=O)(=O)c2ccccc2)CN1C(C)=O)C(=O)c1nc2ccccc2o1` came in with a concentration for half-maximal inhibition (IC50) against Cathepsin S [1] of 4.3 nM.

At Cathepsin S [1], `CCC(NC(=O)[C@@H]1C[C@@H](Sc2ccccc2)CN1C(C)=O)C(=O)c1nc2ccccc2o1` (stereo partly drawn) yielded an IC50 of 20.7 nM.

On to `CCC(NC(=O)[C@@H]1C[C@@H](S(=O)(=O)c2ccccc2)CN1C(=O)c1cccc(Cl)c1)C(=O)c1nc2ccccc2o1` (stereo partly drawn), for which the concentration for half-maximal inhibition (IC50) is more than 1000 nM against Cathepsin B, 1.1 nM on Cathepsin S [1] and more than 1000 nM against Cathepsin K.

In the case of `CC(=O)N1C[C@H](S(=O)(=O)c2ccccc2)C[C@H]1C(=O)NC(C(=O)c1nc2ccccc2o1)C(C)C` (stereo partly drawn), 24.6 nM corresponded to half-maximal inhibition on Cathepsin S [1] (IC50).

As to `CCC(NC(=O)[C@@H]1C[C@@H](S(=O)(=O)c2ccccc2)CN1C(=O)c1ccccc1)C(=O)c1nc2ccccc2o1` (stereo partly drawn), the concentration for half-maximal inhibition (IC50) at Cathepsin B was more than 10000 nM; against Cathepsin S [1], 3 nM; at Cathepsin K, more than 10000 nM.

What is called bioavailability is the share of a dose that reaches the circulation, judged against a reference dose that is usually intravenous. A low value points to poor availability. One may read the AUC(0-t) as exposure summed from dosing to a finite time, without extrapolation to infinity. Low readings indicate low exposure, high ones high exposure. A word on the Cmax: it is the highest concentration seen after dosing. Broadly, the half-life is the time in which the quantity being followed falls by half. A higher half-life goes with slow decline. Turning to `CC[C@H](NC(=O)[C@@H]1C[C@@H](S(=O)(=O)c2ccccc2)CN1C(C)=O)C(=O)c1nc2ccccc2o1`, the bioavailability came out at 64.8% in data set [2], 28.7% in [7] and 48.6% in [9]. Moreover, at Cathepsin S [3], the inhibition result is “Active”. Further, the half-maximal inhibitory concentration (IC50) at Cathepsin B was more than 10000 nM; on Cytochrome P450 3A4, 9950 nM; on Cytochrome P450 2D6, more than 20000 nM; on Cytochrome P450 2C9 it was 5000 nM; on Cathepsin S [1] it was 3.3 nM; on Cytochrome P450 2C19, more than 20000 nM. The half-inhibitory concentration (IC50) at Cytochrome P450 1A2 was more than 20000 nM; on Cathepsin K it was more than 10000 nM. The figures for the area under the curve AUC(0-t) in data set [4], in [8] and in [10] were 5050 ng·h/mL, 1030 ng·h/mL and 7250 ng·h/mL, respectively. Further, the highest concentration (Cmax) in data set [5] amounted to 1910 ng/mL; in [11], 3520 ng/mL; in data set [17] it was 3820 ng/mL. For the same compound, the half-life in data set [6] was 3.7 h; in [14], 2.1 h; in data set [15], 1.6 h. In addition, the outcome with Mus musculus was Active. The remaining at 1 h, 5 µM was found to be 70% in [12], 37% in data set [13], 37% in [16] and 47% in [18].

For the compound `CC(=O)N1C[C@H](S(=O)(=O)c2ccccc2)C[C@H]1C(=O)NC(C)C(=O)c1nc2ccccc2o1` (stereo partly drawn), half-maximal inhibition on Cathepsin S [1] (IC50) required 18.1 nM.

In the case of `CCC(NC(=O)[C@@H]1C[C@@H](S(=O)(=O)c2ccccc2)CN1C(=O)c1ccc(Cl)cc1)C(=O)c1nc2ccccc2o1` (stereo partly drawn), half-maximal inhibition against Cathepsin S [1] (IC50) required 2 nM.

For `O=C(CNC(=O)[C@@H]1C[C@@H](S(=O)(=O)c2ccccc2)CN1C(=O)C1CCCCC1)c1nc2ccccc2o1`, the IC50 on Cathepsin S [1] is 36.6 nM.

Compound `CCC(NC(=O)[C@@H]1C[C@@H](S(=O)(=O)c2ccccc2)CN1C(=O)CCOC)C(=O)c1nc2ccccc2o1` (stereo partly drawn) had an IC50 on Cathepsin S [1] of 3.3 nM.

On to `CCC(NC(=O)[C@@H]1C[C@@H](S(=O)(=O)c2ccccc2)CN1C(=O)c1ccc(-c2ccccc2)cc1)C(=O)c1nc2ccccc2o1` (stereo partly drawn), for which the IC50 against Cathepsin B is more than 10000 nM; at Cathepsin S [1] it was 4.1 nM; against Cathepsin K, more than 10000 nM.

`CCC(=O)N1C[C@H](S(=O)(=O)c2ccccc2)C[C@H]1C(=O)NC(CC)C(=O)c1nc2ccccc2o1` (stereo partly drawn) had a 50% inhibitory concentration (IC50) at Cathepsin S [1] of 3.1 nM.
